Source: ChEMBL document CHEMBL4513216, “Probing the Open Global Health Chemical Diversity Library for Multistage-Active Starting Points for Next-Generation Antimalarials” (ACS Infect Dis, 2020)

Assay: Toxicity liver stage against HepG2, at 10uM
Format: cell-based
Set-up: test concentration 10 uM, cell line HepG2-A16-CD81EGFP
Settings: human, HepG2-A16-CD81EGFP cells; read-out: INHIBITION
Summary of the method: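 Uninfected HepG2-A16-CD81EGFP cells, 3 × 10^3 per well, 1536-well, plated on prespotted compound at 10 μM final, parasite-free screening media added to match infected plates; puromycin 10 μM positive, DMSO 0.5% negative; run in parallel with 48 h PbLuc assay at 37 °C, 5% CO2; viability by CellTiter-Glo luminescence, normalized to controls.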

SMILES | cytotoxicity at 10 µM
COCC(=O)N[C@H](C)c1c(-c2ccc(OC)cc2)noc1C(=O)O | 0.588%
CCn1cc(-c2nn3c(C(F)(F)F)nnc3s2)cn1 | -12.3%
CC1CCc2[nH]c(=O)c(C(=O)N3CCc4ccccc4C3)cc2C1 (stereo unspecified) | -6.77%
O=C(c1ccsc1)N1C[C@@H]2CCN(C(=O)c3cccc(F)c3)[C@@H]2C1 | 1.47%
c1cncc(CN2CCC3(CCCN(c4nncs4)C3)C2)c1 (stereo unspecified) | -144%
CC(C)CN1CCC2(CC(C(=O)NCc3cccnc3)=NO2)C1 (stereo unspecified) | -5.99%
Cn1ncc(C(=O)N2CCN(S(C)(=O)=O)CC2)c1Cl | 7.58%
COc1cc(-c2n[nH]c(CCN)n2)cc(OC)c1OC | -0.297%
Cc1nc(N2CCCC2)ncc1-c1cc(O)nc(N2CCCC2)n1 | 6.79%
CCOc1ccc(N2CCCN=C2NC(=O)c2ccccc2C)cc1 | -6.69%
Cc1cc(Cc2ccccc2C)cc(C2CCCNC2)n1 (stereo unspecified) | -3.59%
CC(C)CC(NC(=O)c1cccs1)c1nc2cccnc2n1C (stereo unspecified) | 7.27%
Cc1nn(C)cc1NC(=O)CC1CCN(C(=O)Cc2ccccc2)CC1 | 1.96%
O=C1CCC[C@]2(CN(S(=O)(=O)C3CCCCC3)C[C@H]2c2cccnc2)N1 | -12.4%
Cc1cc(C)nc(N2CCOC(C)(C(=O)N(C)C)C2)n1 (stereo unspecified) | -3.04%
Cc1csc(C(Cc2ccsc2)NC(=O)C2CCN(S(C)(=O)=O)CC2)n1 (stereo unspecified) | -18%
CN(C)CCOc1cc(NC(=O)COCC(F)(F)F)ccn1 | -2.29%
Cc1cccc(NCC(=O)NC2(C#N)CCCC2)c1C(=O)N1CCCC1 | -0.69%
Cc1ccc(C(C)NC(=O)Cc2c(C)nc3cc(=O)[nH]n3c2C)s1 (stereo unspecified) | -0.159%
CN(C)CCN(Cc1ccc(Cl)cc1)C(=O)c1ccn(C)c(=O)c1 | -5.22%
CCc1nnsc1C(=O)NCCCC(CC)(CC)C1OCCO1 | 5.95%
O=C(Cc1ccon1)N(CCC(F)(F)F)C1CCCC1 | -9.36%
Cc1ccc(S(N)(=O)=O)cc1C(=O)NC1CCN(C2CC2)CC1 | 13.3%

SMILES | cytotoxicity at 10 µM
COc1c(Cl)cc(Cl)cc1CN1CCC(C(N)=O)C1 (stereo unspecified) | 11.9%
CCN(CC1CCOC1)S(=O)(=O)Cc1ccccc1Cl (stereo unspecified) | -0.768%
COc1cccc(CC(=O)NCCc2nnc3n2CCCCC3)c1 | -18.4%
Cn1c(CN2CCCC(N3CCCCCC3)C2)cc(=O)n(C)c1=O (stereo unspecified) | -1.85%
CC(NC(=O)Nc1cccnc1N1CCOCC1)c1ccccn1 (stereo unspecified) | 0.456%
O=C(NC1CCCOc2cc(Cl)ccc21)c1ccc(=O)[nH]n1 (stereo unspecified) | 1.5%
CC(C)CC(=O)N1CCC2(CC1)OCCO2 | 4.37%
O=C(Cc1cccnc1)NCCSc1ccccc1F | -6.45%
Cc1ccsc1C(Cc1ccccc1)NC(=O)CSCC(N)=O (stereo unspecified) | 8.13%
CCOC(=O)C1CCN(Cc2c(O)ccc3oc4c(c23)CCCC4)CC1 | -1.2%
NC(=O)CCCNC(=O)Cc1cccc(I)c1 | -3.71%
C1CC(c2noc(C3CC3)n2)CN(CCOCC2CC2)C1 (stereo unspecified) | -8.91%
Cc1nc(C(=O)NCc2ccc(N3CCNC(=O)C3)c(F)c2)cs1 | -0.0162%
CNC(=O)CS(=O)(=O)Cc1coc(-c2cccc(F)c2)n1 | 1.28%
COC(=O)NCC(=O)N1CCc2cc(Cl)cc(Cl)c2C1 | 0.598%
OCC1(NCc2cnc(-c3ccsc3)s2)CCOCC1 | -3.1%
O=C(c1cccc(F)c1Cl)N(CCO)CC1CC1 | 0.684%
CN(Cc1nnc(C2CC2)n1C)C1CCN(CCc2ccncc2)C1 (stereo unspecified) | -4.56%
Cc1ccc(OCCC(=O)N(C)CCC#N)cc1C | 6.5%
CCOc1ncccc1NC(=O)c1cccs1 | 0.932%
CNC(=O)c1cccc(CCNc2ccc(C#N)cn2)c1 | -3.67%
COCc1csc(NC(=O)NCc2ccc(C)s2)n1 | 2.44%
COc1ccc(F)cc1C[S+]([O-])CC(=O)NCc1ccccc1 (stereo unspecified) | -8.97%

SMILES | cytotoxicity at 10 µM
Cc1cc(C)cc(NC(=O)CC2CN(Cc3ccccc3)CCO2)c1 (stereo unspecified) | -8.46%
O=C(c1cc[nH]c(=O)c1)N1CCn2c(nnc2-c2ccccc2)C1 | -4.71%
O=C(Nc1ccccc1-c1cccs1)N1CCOCC1 | -5.01%
CC(C)(CCS(C)(=O)=O)CNC(=O)NC1CCCCC1(C)C (stereo unspecified) | 11.3%
COCCOc1ccc(CNc2nc3ccccc3o2)cn1 | 7.45%
O=C(NCC(CO)Cc1ccc(Cl)cc1)c1ccncc1F (stereo unspecified) | -4.84%
O=S(=O)(Cc1ccc(F)c(Cl)c1)NCCOc1cccnc1 | -49.9%
Cc1cnn(CCCNC2Cc3ccccc3C2)c1 | 3.34%
COc1ccccc1C1(CNc2ncc(S(N)(=O)=O)s2)CC1 | -3.6%
Cc1cc(C)c(CNC(=O)NCc2nnc3n2CCCC3)c(=O)[nH]1 | -5.34%
CC(C)CNC(=O)CCN1C(=O)CCc2cc(F)ccc21 | 8.17%
O=S(=O)(Cc1ccc(F)c(Cl)c1)NC(CO)c1ccco1 (stereo unspecified) | -3.49%
Cc1nn(C)c(C)c1CCC(=O)Nc1cn(C)c(=O)n(C)c1=O | 20.6%
CCSCCC(=O)Nc1ncn(Cc2cccnc2)n1 | 25.1%
COc1cccc(S(=O)(=O)CCN2CCCCC2)c1 | 2.37%
Cc1ccc(CC(=O)NC(C)C(=O)N2CCS(=O)(=O)CC2)cc1 (stereo unspecified) | 1.73%
Cc1csc(CNC(=O)NC2CCN(c3ncccn3)CC2)n1 | -10.6%
COCC(=O)N(C)Cc1ccc(Cl)c(Cl)c1 | -5.13%
CS(=O)(=O)N1CCO[C@@H]2CN(C(=O)N3CCOCC3)CC[C@@H]2C1 | -105%
Cc1noc(C)c1C(=O)N1C[C@@H]2C[C@@H](c3ccncn3)O[C@@H]2C1 | -70%
O=C1CCC(C(=O)N2CCOC(Cc3ccc(F)cc3)C2)=NN1 (stereo unspecified) | -6.26%
CCn1ncnc1CN1CCC(CNC(=O)c2cccnc2O)C1 (stereo unspecified) | 7.06%
CC(C)(C)c1cc(=O)[nH]c(-c2ccccc2CN2CCC[C@@H](O)C2)n1 | -43.3%

SMILES | cytotoxicity at 10 µM
COCCn1ccnc1C1CCN(c2cccc(C(=O)O)n2)CC1 | -2.74%
Cc1cccc(C(Nc2nccc(-c3ccc(C)nc3C)n2)C2CC2)n1 (stereo unspecified) | 0.74%
CN1C(=O)CC(C(=O)O)C12CCN(c1ccc3c(n1)CCCC3)CC2 (stereo unspecified) | 2.78%
Cc1n[nH]c(C)c1C(N)C(=O)NCCc1csc(C(C)C)n1 (stereo unspecified) | -8.64%
Cn1c(Cn2cccn2)nnc1C1CCN(Cc2ccccc2Cl)CC1 | -0.4%
COc1cccc(C2CCCN2C(=O)c2cc3c(nc2OC)CCC3)c1 (stereo unspecified) | -10.2%
O=C(c1ccc2c(c1)OCO2)N1C[C@@H](CN2CCCCC2)[C@@H](CO)C1 | -4.06%
CCCSc1nc(O)c(CC)c(=O)n1-c1ccccc1 | 2.77%
CC(O)CN1CCc2onc(-c3ccccc3F)c2C1 (stereo unspecified) | 0.963%
COc1cccc(C2CCCN2C(=O)CC2=CSC3=NCCCN23)c1 (stereo unspecified) | -0.277%
Cc1ccc(O)c(-c2cc(NCCO)nc3[nH]ccc23)c1 | 14.1%
COCc1ccc(C(=O)N2CCC(Oc3ccccc3)(C(=O)O)CC2)o1 | 0.871%
CCCN1CC2(CCN(C)CC2)CC1C(=O)NCCn1ccc(C)n1 (stereo unspecified) | -5.64%
COCc1cc(CN(C)C(=O)c2c[nH]nc2-c2cccc(F)c2)n[nH]1 | 0.445%
O=C(O)c1ccnc(-c2ccnc(NCCc3cscn3)n2)c1 | 0.852%
COc1cc(N2CCC(c3nccn3CCCN(C)C)CC2)nc(N)n1 | -7.41%
COCCNS(=O)(=O)c1ccc2c(c1)CCN(C(=O)c1cncn1C)C2 | 9.65%
N#Cc1ccc(C2CC(=O)Nc3c2cnn3C2CCCC2)cc1 (stereo unspecified) | 13.2%
N#Cc1cccc(CN2CCCC2Cn2cccn2)c1 (stereo unspecified) | -2.78%
Cc1ccc(CN(C)C(=O)c2scnc2C)cc1 | -6.8%
CC(=O)N1CCCN(C(=O)NCCCn2cncn2)CC1 | -10.1%
O=C(N1CCOCC1)N1CCN(CC(O)c2ccc(F)cc2)CC1 (stereo unspecified) | -2.42%
Cc1cc(CN(C)C(=O)c2ccc(Cl)c(N3CCCC3=O)c2)no1 | -14.5%

SMILES | cytotoxicity at 10 µM
CCOc1ccnc(N2CCN(C(=O)c3cn[nH]c3C)CC2)n1 | 3.54%
CC(NC(=O)NCCCO)c1ccc2c(c1)NC(=O)CO2 (stereo unspecified) | -3.05%
Cc1ccc(-c2noc(CN3CCc4nn(C)c(=O)cc4C3)n2)cc1 | -8.78%
CCN(Cc1ccco1)C(=O)Nc1cc(C(F)(F)F)c[nH]c1=O | -2.6%
NC(=O)Cn1cc(NC(=O)N2CCCC2)cn1 | -8.67%
Cc1nn(C)c(C)c1C1CCCN1C(=O)c1cc[nH]n1 (stereo unspecified) | 1.35%
CC(NC(=O)NCCCNS(C)(=O)=O)c1ccncc1 (stereo unspecified) | 1.08%
CCC(CO)NCc1ccc(-c2ccc(Br)cc2)o1 (stereo unspecified) | -5%
O=C(NC1CCCC1)c1ccnc(C2CCNCC2)c1 | -11.3%
Cc1ncsc1C(=O)NCC1CCC2(CCNCC2)CO1 (stereo unspecified) | 19.1%
Cc1ccc(CN(CCCN2CCOCC2)Cc2cnc(C)n2C)o1 | -24%
CCc1ccc(CN2CC[C@H]3C[C@H](c4nnc(C)[nH]4)O[C@@H]3C2)o1 | -8.51%
c1cnc(NCc2nnn3c2CN(Cc2ccco2)CCC3)nc1 | 9.08%
C1CC(CO[C@@H]2CC[C@H]3[C@H]2OCCN3CC2CC2)CCO1 | 11.4%
Cc1ccc(CN2CC(C(=O)N3CCCC3)C3(CCOCC3)C2)s1 (stereo unspecified) | -0.152%
Cc1ccc(CN2C[C@@H]3[C@@H](C(=O)N4CCCC4)CCS(=O)(=O)[C@@H]3C2)cc1 | 0.411%
CCOC1CC2(CCN(Cc3nccn3C)CC2)C1 | -144%
CO[C@H]1CCN(Cc2ccccn2)[C@@H]2CN(Cc3ccco3)C[C@H]12 | -7.76%
C=C1C(C)(C)[C@@H]2CC[C@]1(C(=O)N1CCC(n3cc(CCO)nn3)CC1)C2 | -4.28%
